Calls of active or inactive are those of the source. The calls are words filed in the database; no cut-off is given here.
Experiments:
[1] = Chemical stability after 30 mins of UV irradiation by RP-HPLC; type: physicochemical; conditions: read-out: Stability
Procedure, shortened: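 Free ligands in buffer solution were irradiated under a UV-A lamp (λmax 350 nm). Aliquots were taken at 0, 10 and 30 min, and intact ligand was quantified by HPLC with UV detection at 280 nm.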

[2] = target: T1, Tyrosine-protein kinase Lck (Homo sapiens, UniProt P06239); test: Binding affinity to Lck assessed as photolabeling efficiency by Western blot analysis
Procedure, shortened: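 Lck was photocrosslinked with each ligand at 0, 3, 9, 18, 36, 90 and 180 µM. Labeled-band intensities were plotted against probe concentration. EC50 (ligand concentration giving 50% of maximal labeling) and its 95% CI were obtained by sigmoidal dose-response fitting of triplicate trials (n = 3).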
Target sequence in this assay (P06239 whole entry): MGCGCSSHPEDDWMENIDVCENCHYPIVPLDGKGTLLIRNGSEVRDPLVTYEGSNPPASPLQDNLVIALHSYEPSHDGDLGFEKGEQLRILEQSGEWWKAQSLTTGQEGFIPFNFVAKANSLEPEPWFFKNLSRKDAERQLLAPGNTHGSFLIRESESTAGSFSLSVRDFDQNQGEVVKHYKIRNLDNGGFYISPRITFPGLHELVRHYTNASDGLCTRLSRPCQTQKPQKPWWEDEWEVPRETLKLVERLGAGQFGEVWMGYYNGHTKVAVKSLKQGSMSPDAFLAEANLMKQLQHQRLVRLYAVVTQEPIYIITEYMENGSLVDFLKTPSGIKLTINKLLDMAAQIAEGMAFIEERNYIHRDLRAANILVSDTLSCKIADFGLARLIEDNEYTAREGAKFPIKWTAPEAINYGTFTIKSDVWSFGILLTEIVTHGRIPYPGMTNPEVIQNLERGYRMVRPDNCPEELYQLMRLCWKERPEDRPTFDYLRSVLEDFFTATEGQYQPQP

[3] = target: T1, Tyrosine-protein kinase Lck; test: Inhibition of Lck by luciferase based assay
Procedure, shortened: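 Lck (prediluted to 46 ng/µl) was mixed with Src substrate peptide (0.25 mM stock) in 50 mM HEPES pH 7.3, 2.5 mM DTT, 0.01% Triton X-100 and 10 mM MgCl2, plus ligand at various concentrations. Reaction was started with 100 µM ATP stock and run 1 h at room temperature. Residual ATP was read by Kinase-Glo Plus luminescence after 10 min. IC50 with 95% CI from sigmoidal fit, n = 2 or 3.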

[4] = target: T1, Tyrosine-protein kinase Lck; test: Binding affinity to Lck assessed as photolabeling efficiency in presence of ATP-competitive Lck inhibitor by Western blot
Target sequence in this assay (P06239 2-509 limits assumed): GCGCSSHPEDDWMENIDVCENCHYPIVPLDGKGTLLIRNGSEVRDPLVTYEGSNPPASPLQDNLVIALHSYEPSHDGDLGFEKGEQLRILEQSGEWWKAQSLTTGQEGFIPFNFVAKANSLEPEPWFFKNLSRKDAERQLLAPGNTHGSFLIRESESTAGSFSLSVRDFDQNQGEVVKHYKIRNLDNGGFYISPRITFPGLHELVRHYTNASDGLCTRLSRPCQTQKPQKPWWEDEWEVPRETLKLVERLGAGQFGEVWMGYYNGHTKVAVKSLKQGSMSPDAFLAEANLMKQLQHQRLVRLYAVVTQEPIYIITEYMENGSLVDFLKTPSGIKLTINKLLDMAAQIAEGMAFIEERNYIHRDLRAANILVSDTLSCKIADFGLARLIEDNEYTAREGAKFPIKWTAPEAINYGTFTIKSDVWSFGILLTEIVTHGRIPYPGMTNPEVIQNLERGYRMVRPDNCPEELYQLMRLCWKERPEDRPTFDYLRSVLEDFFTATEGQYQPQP

Row | SMILES | remaining at 0.5 h [1] | EC50 [2] | Activity [3] | Activity [4] | IC50 [3]
1 | Nc1ncnc2c1ncn2CC(=O)N(CCNC(=O)CNC(=O)[C@H](Cc1ccc(C(=O)c2ccccc2)cc1)NC(=O)CCCNC(=O)CCCC[C@@H]1SC[C@@H]2NC(=O)N[C@@H]21)CC(=O)NCC(=O)O | 70% | 14.4 µM | inactive | inactive | 
2 | Nc1ncnc2c1ncn2CC(=O)N(CCNC(=O)[C@@H](CCC(=O)O)NC(=O)[C@H](Cc1ccc(C(=O)c2ccccc2)cc1)NC(=O)CCCNC(=O)CCCC[C@@H]1SC[C@@H]2NC(=O)N[C@@H]21)CC(=O)NCC(=O)O | 70% | 18.4 µM | inactive | inactive | 
3 | Nc1ncnc2c1ncn2CC(=O)N(CCNC(=O)[C@@H](CO)NC(=O)[C@H](Cc1ccc(C(=O)c2ccccc2)cc1)NC(=O)CCCNC(=O)CCCC[C@@H]1SC[C@@H]2NC(=O)N[C@@H]21)CC(=O)NCC(=O)O | 70% | 23.3 µM |  | inactive | 50 µM
4 | Nc1ncnc2c1ncn2CC(=O)N(CCNC(=O)[C@H]1CCCCN1C(=O)[C@H](Cc1ccc(C(=O)c2ccccc2)cc1)NC(=O)CCCNC(=O)CCCC[C@@H]1SC[C@@H]2NC(=O)N[C@@H]21)CC(=O)NCC(=O)O | 70% | > 150 µM | inactive |  | 
5 | Nc1ncnc2c1ncn2CC(=O)N(CCNC(=O)[C@H]1CCCN1C(=O)[C@H](Cc1ccc(C(=O)c2ccccc2)cc1)NC(=O)CCCNC(=O)CCCC[C@@H]1SC[C@@H]2NC(=O)N[C@@H]21)CC(=O)NCC(=O)O | 70% | > 150 µM |  |  | 50 µM
6 | Nc1ncnc2c1ncn2CC(=O)N(CCNC(=O)CCCNC(=O)[C@H](Cc1ccc(C(=O)c2ccccc2)cc1)NC(=O)CCCNC(=O)CCCC[C@@H]1SC[C@@H]2NC(=O)N[C@@H]21)CC(=O)NCC(=O)O | 70% | 4.4 µM | inactive | inactive | 

Reference: ChEMBL document CHEMBL1144240, “Binding is not enough: flexibility is needed for photocrosslinking of Lck kinase by benzophenone photoligands” (Bioorg Med Chem, 2008)
